As a reminder, the IC50 is the concentration at which inhibition is half-maximal.

This assay has as its target Transcriptional enhancer factor TEF-1 (Homo sapiens, UniProt P28347). Description: Inhibition of NL-tagged YAP (unknown origin) interaction with myc-tagged human TEAD1 preincubated for 1 hr followed by NL-tagged YAP addition by NanoGlo assay. An outline of the steps: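 Myc-TEAD1 from transfected HeLa lysate was captured with anti-myc antibody on protein-G-coated 96-well plates. Wells were pretreated with compound in PBS for 1 h at 4 °C, then co-incubated with lysate from HeLa cells expressing YAP–nanoluciferase. After four PBS washes, bound YAP–NL was read with NanoGlo.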

Transcriptional enhancer factor TEF-1, sequence (P28347 whole entry): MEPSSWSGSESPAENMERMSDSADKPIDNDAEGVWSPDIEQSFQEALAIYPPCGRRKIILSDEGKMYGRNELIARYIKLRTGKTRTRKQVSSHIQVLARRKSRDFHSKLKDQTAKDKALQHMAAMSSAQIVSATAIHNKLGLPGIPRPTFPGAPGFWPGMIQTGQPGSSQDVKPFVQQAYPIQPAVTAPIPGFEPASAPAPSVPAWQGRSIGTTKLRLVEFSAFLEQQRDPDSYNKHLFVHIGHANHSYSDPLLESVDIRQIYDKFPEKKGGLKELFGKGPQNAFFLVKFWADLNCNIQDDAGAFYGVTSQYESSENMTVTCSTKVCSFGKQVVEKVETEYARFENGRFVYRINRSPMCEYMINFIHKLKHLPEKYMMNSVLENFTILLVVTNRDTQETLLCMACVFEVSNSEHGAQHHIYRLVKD

`Cc1ccc2c(c1)c1c3n2CCN(C[C@H](O)CN2CCN(C(=O)c4ccco4)CC2)[C@@H]3CCC1`: the IC50 was 48 µM.

The record behind these values is BindingDB's records for doi:10.1021/acs.jmedchem.8b01402 (University of Bristol, 2019).
